Assay results published in ChEMBL document CHEMBL1149231, “2,5-Dihydropyrazolo[4,3-c]pyridin-3-ones: functionally selective benzodiazepine binding site ligands on the GABAA receptor” (Bioorg Med Chem Lett, 2004).

Experiments:
Assay type in all cases: cell-based
[1] = target: T1, GABA-A receptor; alpha-1/beta-3/gamma-2 (Homo sapiens, UniProt P14867+P18507+P28472); test: In vitro binding affinity against gamma-aminobutyric acid A receptor, alpha 1 expressed in L(tk) cells by displacement of [3H]Ro-151788
T1 sequence (P14867 whole entry): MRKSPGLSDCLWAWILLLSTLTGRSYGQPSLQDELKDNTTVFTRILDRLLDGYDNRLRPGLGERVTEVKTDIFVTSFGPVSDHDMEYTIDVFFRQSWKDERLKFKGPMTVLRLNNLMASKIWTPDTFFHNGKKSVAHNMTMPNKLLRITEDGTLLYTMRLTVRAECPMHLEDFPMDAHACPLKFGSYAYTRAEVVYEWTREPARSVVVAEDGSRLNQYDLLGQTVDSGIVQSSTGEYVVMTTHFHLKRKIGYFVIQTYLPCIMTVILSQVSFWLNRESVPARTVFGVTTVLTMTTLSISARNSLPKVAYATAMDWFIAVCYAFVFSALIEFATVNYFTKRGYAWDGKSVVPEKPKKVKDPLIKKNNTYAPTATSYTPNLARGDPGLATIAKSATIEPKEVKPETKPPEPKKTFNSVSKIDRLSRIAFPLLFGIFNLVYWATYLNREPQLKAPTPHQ
T1 sequence (P18507 whole entry): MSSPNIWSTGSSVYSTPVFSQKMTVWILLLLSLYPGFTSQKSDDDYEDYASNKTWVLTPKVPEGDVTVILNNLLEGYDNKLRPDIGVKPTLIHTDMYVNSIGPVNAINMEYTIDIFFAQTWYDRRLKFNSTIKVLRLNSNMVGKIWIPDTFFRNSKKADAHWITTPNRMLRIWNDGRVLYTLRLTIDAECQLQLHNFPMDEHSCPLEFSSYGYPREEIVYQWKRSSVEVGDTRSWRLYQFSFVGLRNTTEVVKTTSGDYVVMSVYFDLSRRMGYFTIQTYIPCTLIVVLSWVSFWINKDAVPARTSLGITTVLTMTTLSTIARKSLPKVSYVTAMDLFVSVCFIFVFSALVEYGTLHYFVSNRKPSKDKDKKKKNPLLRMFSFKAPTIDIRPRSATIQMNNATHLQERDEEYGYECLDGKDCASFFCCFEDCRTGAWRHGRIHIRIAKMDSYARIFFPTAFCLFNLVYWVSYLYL
T1 sequence (P28472 whole entry): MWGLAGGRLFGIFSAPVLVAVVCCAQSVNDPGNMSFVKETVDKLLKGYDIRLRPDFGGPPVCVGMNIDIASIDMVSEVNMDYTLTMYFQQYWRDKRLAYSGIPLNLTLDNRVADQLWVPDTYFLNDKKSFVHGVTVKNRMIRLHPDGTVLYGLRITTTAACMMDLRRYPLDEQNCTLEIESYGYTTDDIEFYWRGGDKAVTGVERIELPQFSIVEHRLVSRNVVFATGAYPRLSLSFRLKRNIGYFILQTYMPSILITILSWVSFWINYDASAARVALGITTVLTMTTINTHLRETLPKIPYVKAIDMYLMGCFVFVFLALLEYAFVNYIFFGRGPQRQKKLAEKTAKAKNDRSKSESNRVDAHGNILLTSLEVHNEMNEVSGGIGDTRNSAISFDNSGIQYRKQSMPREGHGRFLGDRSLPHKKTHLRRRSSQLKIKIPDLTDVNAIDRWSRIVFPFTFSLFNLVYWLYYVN
Outline: (§1)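 Binding to cloned human α1β3γ2, α2β3γ2 or α3β3γ2 receptors stably expressed in L(tk-) cells, measured as displacement of [3H]Ro15-1788; means ± SEM, n = 3-7.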

[2] = target: T2, GABA-A receptor; alpha-3/beta-3/gamma-2 (Homo sapiens, UniProt P18507+P28472+P34903); test: In vitro binding affinity against Gamma-aminobutyric acid A receptor, alpha 3 expressed in L(tk) cells by displacement of [3H]Ro-151788; outline: as §1
T2 sequence (P18507 whole entry): T1 sequence (P18507 whole entry)
T2 sequence (P28472 whole entry): T1 sequence (P28472 whole entry)
T2 sequence (P34903 whole entry): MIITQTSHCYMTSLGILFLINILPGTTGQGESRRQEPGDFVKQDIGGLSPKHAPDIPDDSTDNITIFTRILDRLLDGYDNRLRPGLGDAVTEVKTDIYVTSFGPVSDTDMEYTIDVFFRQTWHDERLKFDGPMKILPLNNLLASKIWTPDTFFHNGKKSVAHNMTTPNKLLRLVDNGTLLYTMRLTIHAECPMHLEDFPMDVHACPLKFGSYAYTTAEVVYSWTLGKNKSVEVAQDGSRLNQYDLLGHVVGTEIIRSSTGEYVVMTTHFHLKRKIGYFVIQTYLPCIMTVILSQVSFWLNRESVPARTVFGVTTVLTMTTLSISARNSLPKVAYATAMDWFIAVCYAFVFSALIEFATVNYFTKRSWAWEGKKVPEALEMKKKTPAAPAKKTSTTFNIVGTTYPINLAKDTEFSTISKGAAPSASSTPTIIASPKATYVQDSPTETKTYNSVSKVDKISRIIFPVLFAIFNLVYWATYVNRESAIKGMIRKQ

[3] = target: T3, GABA-A receptor; alpha-1/beta-3/gamma-2 (Homo sapiens) (UniProt P14867+P18507+P28472); test: Efficacy was determined against gamma-aminobutyric acid A receptor, alpha 1 expressed in Xenopus oocytes; conditions: Oocyte
Outline: (§2)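 Cloned human α1β3γ2, α2β3γ2 or α3β3γ2 receptors transiently expressed in Xenopus oocytes; two-electrode voltage clamp; modulation of GABA EC20 current by a single test-compound concentration (nM, given per value); means ± SEM, n = 3-7.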

[4] = target: T4, GABA-A receptor; alpha-3/beta-3/gamma-2 (Homo sapiens) (UniProt P18507+P28472+P34903); test: Efficacy was determined against Gamma-aminobutyric acid A receptor, alpha 3 expressed in Xenopus oocytes; conditions: Oocyte; outline: as §2
[5] = target: T4, GABA-A receptor; alpha-3/beta-3/gamma-2 (Homo sapiens); test: Efficacy against human GABA-A receptor alpha-3-beta-3-gamma-2 subunits expressed in L(tk-) cells by whole-cell patch-clamp
Outline: (§3)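 Whole-cell patch-clamp of L(tk-) cells stably expressing cloned human α1β3γ2, α2β3γ2 or α3β3γ2 receptors; full concentration-effect curves built; means ± SEM, n = 3-7.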

[6] = target: T3, GABA-A receptor; alpha-1/beta-3/gamma-2 (Homo sapiens); test: Efficacy against human GABA-A receptor alpha-1-beta-3-gamma-2 subunits expressed in L(tk-) cells by whole-cell patch-clamp; outline: as §3
[7] = target: T5, GABA-A receptor; alpha-2/beta-3/gamma-2 (Homo sapiens, UniProt P18507+P28472+P47869); test: In vitro displacement of [3H]Ro-151788 from human GABA-A receptor alpha-2-beta-3-gamma-2 subunits expressed in L(tk-) cells; outline: as §1
T5 sequence (P18507 whole entry): T1 sequence (P18507 whole entry)
T5 sequence (P28472 whole entry): T1 sequence (P28472 whole entry)
T5 sequence (P47869 whole entry): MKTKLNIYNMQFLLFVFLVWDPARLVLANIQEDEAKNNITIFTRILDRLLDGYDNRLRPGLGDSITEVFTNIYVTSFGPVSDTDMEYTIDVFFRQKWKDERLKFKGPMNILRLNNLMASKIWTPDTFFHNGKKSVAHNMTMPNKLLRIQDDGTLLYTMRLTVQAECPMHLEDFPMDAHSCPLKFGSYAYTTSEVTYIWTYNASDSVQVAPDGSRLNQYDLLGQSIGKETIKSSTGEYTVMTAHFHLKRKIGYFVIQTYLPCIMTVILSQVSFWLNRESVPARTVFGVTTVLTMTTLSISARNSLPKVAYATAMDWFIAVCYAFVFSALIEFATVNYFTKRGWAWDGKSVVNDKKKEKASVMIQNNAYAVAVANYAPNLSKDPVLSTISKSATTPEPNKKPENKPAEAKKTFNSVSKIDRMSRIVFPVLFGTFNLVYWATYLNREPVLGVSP

[8] = target: T6, GABA-A receptor; alpha-2/beta-3/gamma-2 (Homo sapiens) (UniProt P18507+P28472+P47869); test: Efficacy against human GABA-A receptor alpha-2-beta-3-gamma-2 subunits expressed in L(tk-) cells by whole-cell patch-clamp; outline: as §3
[9] = target: T6, GABA-A receptor; alpha-2/beta-3/gamma-2 (Homo sapiens); test: Efficacy relative to GABA EC20 against human GABA-A receptor alpha-2-beta-3-gamma-2 subunits expressed in Xenopus oocytes; conditions: Oocyte; outline: as §2
[10] = target: T2, GABA-A receptor; alpha-3/beta-3/gamma-2; test: In vitro displacement of [3H]Ro-151788 from human GABA-A receptor alpha-3-beta-3-gamma-2 subunits expressed in L(tk-) cells; outline: as §1

Structure (SMILES)	Ki [1] [nM]	Ki [2] [nM]	Efficacy [3] [%]	Efficacy [4] [%]	Efficacy [5] [%]	Efficacy [6] [%]	Ki [7] [nM]	Efficacy [8] [%]	Efficacy [9] [%]	Ki [10] [nM]
Oc1c2c(nn1-c1ccc(Cl)cc1)C1CCCC1N=C2 (centres undefined)	0.44	1.12	19	51	–	–	–	–	–	–
Oc1c2c(nn1-c1ccc(Cl)cc1)C1CN(CC3CC3)CCC1N=C2 (centres undefined)	0.45	7.45	111	123	–	–	–	–	–	–
Oc1c2cnc3c(c2nn1-c1ccccn1)CCCC3	0.57	1.14	-39	-7	–	–	–	–	–	–
Oc1c2c(nn1-c1ccc(OC(F)F)cc1)C1CSCCC1N=C2 (centres undefined)	0.38	0.89	9	25	–	–	–	–	–	–
Oc1c2cnc3c(c2nn1-c1ccc(F)cc1)CCCC3	0.29	0.65	-2	33	–	–	–	–	–	–
O=C(Cc1cccnc1)N1CCC2N=Cc3c(nn(-c4ccc(Cl)cc4)c3O)C2C1 (centres undefined)	3.15	5.4	49	2.3	–	–	–	–	–	–
Oc1c2cnc3c(c2nn1-c1ccc(OC(F)F)cc1)CCCC3	1	2.25	21	56	34	2	–	–	–	–
O=c1c2c[nH]c3c(c-2nn1-c1ccc(Cl)cc1)CCCC3	0.19	1.03	12	93	70	17	0.77	43	61	–
Oc1c2c(nn1-c1ccc(Cl)cc1)C1CCCCCC1N=C2 (centres undefined)	1.06	4.27	23	87	–	–	–	–	–	–
COc1ccc(-n2nc3c4c(ncc3c2O)CCCC4)cc1	0.31	0.61	15	55	–	–	–	–	–	–
Oc1c2cnc3c(c2nn1-c1ccc(OC2CCC2)cc1)CCCC3	1.3	2.55	49	36	–	–	–	–	–	–
Oc1c2cnc3c(c2nn1-c1ccc(OC(F)(F)F)cc1)CCCC3	7.33	4.7	14	35	–	–	–	–	–	–
Oc1c2c(nn1-c1ccc(OC(F)F)cc1)C1COCCC1N=C2 (centres undefined)	1.55	6.4	11	32	–	–	–	–	–	–
Oc1c2c(nn1-c1ccc(Cl)cc1)C1CN(Cc3ccncc3)CCC1N=C2 (centres undefined)	0.18	0.56	131	199	–	–	–	–	–	–
Oc1c2cnc3c(c2nn1-c1ccc(OC2CC2)cc1)CCCC3	1.13	–	19	62	54	-4.3	–	–	–	2.19
